Measured values of several laboratories.
Protocols differ between the studies behind these lines.
Organism: Mycobacterium tuberculosis
Effect on: microbial growth

For `Cc1c(Cc2cccc(Cl)c2)c(=O)n2c([nH]c3ccccc32)c1C#N`, the MIC was over 128 µg/mL (broth dilution; H37RV).
With `CC1CCCC2(C1)SC(C)C(=O)N2NC(=O)c1[nH]c2ccc(Cl)cc2c1-c1ccccc1` (stereo not drawn) the MIC was 500 µM (ATCC27294 H37RV).
For `NNC(=O)c1ccncc1`, the MIC was 0.05 µg/mL (H37RV).
With `NNC(=O)c1ccncc1` the MIC was 0.3 µM (H37RV; 5 days).
The MIC of `CO/N=C(\C(=O)N[C@@H]1C(=O)N2C(C(=O)O)=C(COC(C)=O)CS[C@H]12)c1csc(N)n1` is reported as 16 µg/mL (resazurin; H37RA; 14 days).
With `Cc1ccc(CN2CC[C@]34OC[C@H](C(C)C)N3C(=O)CC[C@@H]4C2)cc1` the MIC was 1.66 µM (H37RV).
With `O=C1C(=NNc2nc(-c3ccccc3)cs2)C(N=Cc2ccc([N+](=O)[O-])cc2)=NN1c1ccccc1` the MIC was 25 µg/mL (resazurin; H37RV).
With `CO[C@H]1/C=C/O[C@@]2(C)Oc3c(C)c(O)c4c(O)c(c(/C=N/N5CCN(C)CC5)c(O)c4c3C2=O)NC(=O)/C(C)=C\C=C\[C@H](C)[C@H](O)[C@@H](C)[C@@H](O)[C@@H](C)[C@H](OC(C)=O)[C@@H]1C` the MIC was 0.075 µM (resazurin; H37RV; 14 days).
For `N#Cc1cc(C(F)(F)F)cc2c(=O)nc(N3CCN(CC4CCOC4)CC3)sc12` (stereo not drawn), the MIC was 1.9 µM (resazurin; H37RV).
For `COC(=O)c1cc(-c2cccc(NC(=S)Nc3ccc(F)cc3)c2)on1`, the MIC was 4 µg/mL (ATCC27294 H37RV; 7 days).
`NC(=O)c1cnccn1` has an MIC of 3.12 µg/mL (resazurin; H37RV).
With `COC(=O)c1cc(-c2cccc(NC(=S)Nc3ccc(C)cc3)c2)on1` the MIC was 2 µg/mL (ATCC27294 H37RV; 7 days).
`CC1CCCC2(C1)SCC(=O)N2NC(=O)c1[nH]c2ccc(Cl)cc2c1-c1ccccc1` (stereo not drawn) gave an MIC of 16 µM (ATCC27294 H37RV).
For `COc1nc2ccc(Br)cc2cc1[C@@H](c1ccccc1)[C@@](O)(CCN(C)C)c1cccc2ccccc12`, the MIC was 0.06 µg/mL.
`COC(=O)c1cc(-c2cccc(NC(=S)Nc3ccccc3)c2)on1` has an MIC of 2 µg/mL (ATCC27294 H37RV; 7 days).
With `[H]/N=C(/N)N[C@H]1[C@H](O)[C@@H](O)[C@H](O[C@@H]2O[C@@H](C)[C@](O)(C=O)[C@H]2O[C@@H]2O[C@@H](CO)[C@H](O)[C@@H](O)[C@@H]2NC)[C@@H](N/C(N)=N\[H])[C@@H]1O` the MIC was 6.25 µg/mL (resazurin; H37RV).
`Cc1ccc2nc(C)c(C(=O)NCc3ccc(S(F)(F)(F)(F)F)cc3)n2c1` gave an MIC of 0.014 µM (H37RV; 5 days).
`COc1cc(C=NC2=NN(c3ccccc3)C(=O)C2=NNc2nc(-c3ccccc3)cs2)ccc1O` gave an MIC of 12.5 µg/mL (resazurin; H37RV).
With `Cc1ccc(C)n1-c1ccc(-c2nnc(-c3ccccc3[N+](=O)[O-])[nH]2)cc1` the MIC was 16 µg/mL (broth dilution; H37RV; 21 days).
With `CO[C@H]1/C=C/O[C@@]2(C)Oc3c(C)c(O)c4c(O)c(c(/C=N/N5CCN(C)CC5)c(O)c4c3C2=O)NC(=O)/C(C)=C\C=C\[C@H](C)[C@H](O)[C@@H](C)[C@@H](O)[C@@H](C)[C@H](OC(C)=O)[C@@H]1C` the MIC was 0.06 µg/mL (ATCC27294 H37RV; 8 days).
With `Cc1ccc(NC(=O)c2ccccc2)cc1Nc1nccn1-c1cc(NC2CCCC2)ncn1` the MIC was over 20 µM (W4).
With `O=C(NC(=O)c1cc2c(F)cc(F)cc2[nH]1)c1cccc(Cl)c1` the MIC was over 96 µM (resazurin; H37RV).
`CC(C)=CCCC(C)CC1CC(=O)c2ccc(O)cc2O1` (stereo not drawn) has an MIC of 100 µg/mL (broth dilution; H37RV).
With `Cc1cc(C)n(C(=O)c2ccc(-n3c(C)ccc3C)cc2)n1` the MIC was 8 µg/mL (broth dilution; H37RV; 21 days).
`O=C(CNS(=O)(=O)c1ccc([N+](=O)[O-])cc1[N+](=O)[O-])N1CCN(C(c2ccc(F)cc2)c2ccc(F)cc2)CC1` has an MIC of 25 µg/mL (ATCC27294 H37RV).
`Cc1cn2c(C(=O)NCc3ccc(S(F)(F)(F)(F)F)cc3)c(C)nc2s1` gave an MIC of 0.078 µM (resazurin; H37RV).
`CC1=NN(CNc2ccccn2)C(=O)C1=NNn1c(-c2ccccc2)nc2ccccc2c1=O` has an MIC of 110 µM (resazurin; H37RV).
`COC(=O)c1cc(-c2cccc(NC(=O)Nc3cc(OC)ccc3OC)c2)on1` has an MIC of 0.5 µg/mL (ATCC27294 H37RV; 7 days).
`CC1(C)S[C@@H]2[C@H](NC(=O)[C@H](N)c3ccccc3)C(=O)N2[C@H]1C(=O)O` has an MIC of 64 µg/mL (resazurin; H37RA; 14 days).
With `C[C@@H]1CN(c2nc(=O)c3cc(C(F)(F)F)cc(C#N)c3s2)[C@@H](C)CN1CC1CCCCC1` the MIC was over 2 µM (resazurin; H37RV).
With `COC(=O)c1cc(-c2cccc(NC(=S)Nc3ccc(Cl)cc3)c2)on1` the MIC was 1 µg/mL (ATCC27294 H37RV; 7 days).
For `[H]/N=C(/N)N[C@H]1[C@H](O)[C@@H](O)[C@H](O[C@@H]2O[C@@H](C)[C@](O)(C=O)[C@H]2O[C@@H]2O[C@@H](CO)[C@H](O)[C@@H](O)[C@@H]2NC)[C@@H](N/C(N)=N\[H])[C@@H]1O`, the MIC was 1.1 µg/mL (H37RV).
`O=C(C1CCCN(S(=O)(=O)c2ccccc2[N+](=O)[O-])C1)N1CCN(C(c2ccc(F)cc2)c2ccc(F)cc2)CC1` (stereo not drawn) has an MIC of over 25 µg/mL (ATCC27294 H37RV).
With `CC1CC(C)(C)CC2(C1)SCC(=O)N2NC(=O)c1[nH]c2ccc(Cl)cc2c1-c1ccccc1` (stereo not drawn) the MIC was 500 µM (ATCC27294 H37RV).
The MIC of `N=C(N)Cc1ccc(NC(=O)c2ccc(C(=O)Nc3ccc(CC(=N)N)cc3)cc2)cc1` is reported as 1 µg/mL (H37RV; 7 days).
For `COC(=O)c1cc(-c2cccc(NC(=O)Nc3ccc(F)c(F)c3)c2)on1`, the MIC was 0.5 µg/mL (ATCC27294 H37RV; 7 days).
With `O=[N+]([O-])c1cn2c(n1)OC[C@@H](OCc1ccc(N3CCCCC3)nc1)C2` the MIC was 0.4 to 0.8 µg/mL (H37RV).
For `CCCCCCC/C=C\[C@H](O)C#CC#C[C@@H](O)CC`, the MIC was 50.2 µg/mL (resazurin; ATCC27294 H37RV; 7 days).
The MIC of `Cc1c(Cc2ccc(Cl)c(Cl)c2)c(=O)n2c([nH]c3ccccc32)c1C#N` is reported as 0.5 µg/mL (broth dilution; H37RV).
`CC(C)[C@H]1CO[C@]23CCN(Cc4ccccc4)C[C@H]2CCC(=O)N13` gave an MIC of 7.3 µM (H37RV; 7 days).
`CCCCCCC/C=C\C(O)C#CC#CC(=O)CCOC` (stereo not drawn) gave an MIC of over 60 µg/mL (resazurin; ATCC27294 H37RV; 7 days).
With `CCCC1CCC2(CC1)SCC(=O)N2NC(=O)c1[nH]c2ccc(Cl)cc2c1-c1ccccc1` (stereo not drawn) the MIC was 31 µM (ATCC27294 H37RV).
For `Cc1cc(N)c2ccccc2[n+]1CCCCCCCCCC[n+]1c(C)cc(N)c2ccccc21`, the MIC was 1.2 µg/mL (broth dilution).
For `NNC(=O)c1ccncc1`, the MIC was 0.03 µg/mL (ATCC27294 H37RV; 7 days).
The MIC of `CC[C@@H](CO)NCCN[C@@H](CC)CO` is reported as 1 µg/mL (resazurin; H37RA; 14 days).
`Cc1ccn2c(C(=O)NCc3ccc(S(F)(F)(F)(F)F)cc3)c(C)nc2c1` gave an MIC of 0.25 µM (H37RV; 5 days).
For `C[C@H]1O[C@H](O[C@H]2CC[C@H](n3ccc(NC(=O)c4ccc(NC(=O)[C@@](C)(N)CO)cc4)nc3=O)O[C@@H]2C)[C@H](O)[C@@H](O)[C@@H]1N(C)C`, the MIC was 0.8 µM (H37RA).
With `Cc1ccc(C)n1-c1ccc(-c2nnc(S)s2)cc1` the MIC was 1 µg/mL (broth dilution; H37RV; 21 days).
The MIC of `Nc1ncnc2c1ncn2[C@@H]1O[C@H](COS(N)(=O)=O)[C@@H](O)[C@H]1O` is reported as 0.16 µg/mL (H37RV).
`Cc1ccc(C)n1-c1ccc(C(=O)NNC=O)cc1` gave an MIC of 4 µg/mL (broth dilution; H37RV; 21 days).
`COC(=O)c1cc(-c2cccc(NC(=S)Nc3ccc([N+](=O)[O-])cc3)c2)on1` gave an MIC of 2 µg/mL (ATCC27294 H37RV; 7 days).
